# Measurements pooled from the literature.
# Lines come from different studies, so protocols differ.
# Target: Serine/threonine-protein kinase MRCK beta (CDC42BPB, Homo sapiens, UniProt Q9Y5S2)
Structure (SMILES),assay,conditions,quantity,result
CCCS(=O)(=O)Nc1ccc(F)c(C(=O)c2c[nH]c3ncc(-c4ccc(Cl)cc4)cc23)c1F,"enzyme activity, inhibitor",1 µM,inhibition,< 10%
CS(=O)(=O)c1cc(C2(NC(=O)c3cncc4c3cnn4-c3ccc(F)cc3)CC2)ccn1,"cell-free assay, competition with immobilised ligand",1 µM,remaining binding,100%
CC(C)(C)c1nc(-c2cccc(NS(=O)(=O)c3c(F)cccc3F)c2F)c(-c2ccnc(N)n2)s1,"enzyme activity, inhibitor, radiometric",1 µM,remaining activity,98%
COc1cc(Cl)c(C(=O)N[C@@H](CN[C@H]2CC[C@@H](N)CC2)Cc2ccc(C#N)cc2)cc1-c1ccc(CN[C@H](C)c2ccc(C)cc2)o1,"enzyme activity, inhibitor",1 µM,remaining activity,100%
O=C(NS(=O)(=O)c1ccc(NCC2CCOCC2)c([N+](=O)[O-])c1)c1ccc(N2CCN(Cc3ccc(C(F)(F)F)cc3-c3ccc(Cl)cc3)CC2)cc1Oc1cnc2[nH]ccc2c1,"cell-free assay, competition with immobilised ligand",1 µM,remaining binding,94%
CCCOc1ccc(OC)c(F)c1C(=O)c1ccc(C(=O)N[C@@H]2CNC[C@H]2NC(=O)c2ccc3[nH]ncc3c2)cc1,"enzyme activity, inhibitor",10 µM,remaining activity,0%
CCN(CC)CCNC(=O)c1c(C)[nH]c(/C=C2\C(=O)Nc3ccc(F)cc32)c1C,"enzyme activity, inhibitor",0.3 µM,inhibition,8%
Cc1noc([C@H]2C[C@@H](c3ccc(C(F)(F)F)cc3)CN(C(=O)N3CCS(=O)(=O)C3)C2)n1,"cell-free assay, competition with immobilised ligand",1 µM,remaining binding,100%
O=c1cc(-c2cccc3c2Sc2ccccc2S3)oc(N2CCOCC2)c1,"enzyme activity, inhibitor",0.5 µM,remaining activity,103%
O=C(Nc1cnn(-c2csc(C(=O)NC3COC3)c2)c1)Nc1c(F)cccc1Cl,"enzyme activity, inhibitor",5 µM,remaining activity,89%
CSc1cccnc1N1CCN(Cc2nc3ccccc3[nH]2)CC1,"cell-free assay, competition with immobilised ligand",1 µM,remaining binding,100%
c1ccc(CNc2nc(N3CCOc4ccccc43)nc3c2CCCC3)cc1,"target engagement in cells, inhibitor, chemoproteomics",20 mM,inhibition,-0.5%
CC/C(=N\NC(=O)C(C)Nc1ccccc1)c1ccc(O)c(C)c1O (centres unmarked),"enzyme activity, inhibitor",0.1 µM,inhibition,7.1%
O=C1Nc2ccc(Cl)cc2C1=Cc1cc(Cl)c(O)c(Cl)c1,cell-free assay,0.5 µM,remaining signal,91.4%
CCN(CC)c1ccc(C2=NNC(=O)CC2C)cc1[N+](=O)[O-] (centres unmarked),"enzyme activity, inhibitor",10 µM,remaining activity,101%
CNC(=O)c1cc(Oc2ccc(NC(=O)Nc3ccc(Cl)c(C(F)(F)F)c3)cc2)ccn1,"enzyme activity, inhibitor",0.3 µM,inhibition,12%
CN(c1ccnc(CNc2nc(Nc3ccc4c(c3)CC(=O)N4)ncc2C(F)(F)F)n1)S(C)(=O)=O,"cell-free assay, competition with immobilised ligand",1 µM,remaining binding,100%
COc1cc2ncnc(Nc3ccc(Oc4ccccc4)c(C)c3C)c2cc1OC,"enzyme activity, inhibitor",1 µM,inhibition,2%
Cc1c(NC(=O)c2cc(C(N)=O)nc3cc(F)ccc23)c(C(F)(F)F)nn1Cc1ccc(C#N)cc1,"cell-free assay, competition with immobilised ligand",1 µM,remaining binding,100%
Cc1ccc(NC(=O)c2ccc(C)c(C(F)(F)F)c2)cc1C#Cc1nn(C2CCC(O)CC2)c2ncnc(N)c12 (centres unmarked),cell-free assay,10 µM,remaining signal,87%
N#CCCc1ccc2c(c1)-c1[nH]c3ccc([N+](=O)[O-])cc3c1CC(=O)N2,cell-free assay,0.5 µM,remaining signal,54.1%
CNCc1ccccc1-c1csc([C@H](C)Nc2nc(C)nc3cc(OC)c(OC)cc23)c1,"cell-free assay, competition with immobilised ligand",1 µM,remaining binding,100%
Cc1ccc(Nc2nccc(N(C)c3ccc4c(C)n(C)nc4c3)n2)cc1S(N)(=O)=O,"enzyme activity, inhibitor",0.3 µM,inhibition,9%
O=c1c2ccccc2[nH]c(=S)n1CCN1CCC(=C(c2ccc(F)cc2)c2ccc(F)cc2)CC1,"enzyme activity, inhibitor",0.5 µM,remaining activity,106%
CCc1ccccc1C(=O)Nc1n[nH]c2c(C)c(F)c(C3C(C#N)=C(C)N(C)C(C)=C3C#N)cc12,"cell-free assay, competition with immobilised ligand",1 µM,remaining binding,100%
Cc1cc(NC(=O)c2cccc3cc(-c4cccc5[nH]nc(N)c45)ccc23)ccc1F,"enzyme activity, inhibitor",0.1 µM,activity vs control,100%
